# Experimental data published in ChEMBL document CHEMBL3992522, “Antileishmanial Activity of Pyrazolopyridine Derivatives and Their Potential as an Adjunct Therapy with Miltefosine” (J Med Chem, 2017).
# Key:
# Mus musculus [1] = assay: Increase in IL-12 level in Balb/c mouse splenocytes infected with Leishmania donovani amastigote forms at 25 mg/kg, po administered for 5 consecutive days measured on day 4 post last treatment by sandwich ELISA relative to control; format: functional
# Mus musculus [2] = assay: Increase in IFNgamma level in Balb/c mouse splenocytes infected with Leishmania donovani amastigote forms at 25 mg/kg, po administered for 5 consecutive days measured on day 4 post last treatment by sandwich ELISA relative to control; format: functional
# Mus musculus [3] = assay: Increase in TNFalpha level in Balb/c mouse splenocytes infected with Leishmania donovani amastigote forms at 25 mg/kg, po administered for 5 consecutive days measured on day 7 post last treatment by sandwich ELISA relative to control; format: functional
# Leishmania donovani [4] = assay: Antileishmanial activity against Leishmania donovani MHOM/IN/80/DD8 promastigote forms harboring luciferase gene at 50 uM after 72 hrs by Steady-Glo reagent based luminescence assay relative to control; format: functional; conditions: MHOM/IN/80/DD8, 72 h, read-out: GI
# Procedure, shortened: (§1)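 Exponential-phase Dd8-Luc promastigotes at 1×10^6/mL in M199 with 10% FBS, 24 °C, given 50 and 25 µM for 72 h. Vehicle 0.1% DMSO. Steady-Glo added 1:1, luminescence (RLU) read. IC50 from four-parameter Hill regression, derived only where inhibition exceeded 90%. Means of at least three independent experiments.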
# Mus musculus [5] = assay: Increase in IL-12 level in Balb/c mouse splenocytes infected with Leishmania donovani amastigote forms at 25 mg/kg, po administered for 5 consecutive days measured on day 7 post last treatment by sandwich ELISA relative to control; format: functional
# Mus musculus [6] = assay: Decrease in IL-10 level in Balb/c mouse splenocytes infected with Leishmania donovani amastigote forms at 25 mg/kg, po administered for 5 consecutive days measured on day 7 post last treatment by sandwich ELISA relative to control; format: functional; conditions: 168 h
# Leishmania donovani [7] = assay: Antileishmanial activity against Leishmania donovani MHOM/IN/80/DD8 amastigote forms harboring luciferase gene infected in mouse J774 cells at 25 uM after 72 hrs by Steady-Glo reagent based luminescence assay relative to control; format: functional; conditions: MHOM/IN/80/DD8, J774, 72 h, read-out: GI
# Procedure, shortened: (§2)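 Stationary-phase luciferase-expressing Dd8 promastigotes infected into J774 macrophages (4×10^4/mL seeded, 24 h, 37 °C, 5% CO2) at 1:8 macrophage:parasite for 24 h. Non-internalised parasites washed off. Compounds added at 50 and 25 µM in RPMI/10% FBS for 72 h. Lysis with Steady-Glo luciferin reagent plus PBS, luminescence read. Inhibition relative to untreated infected controls.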
# Leishmania donovani [8] = assay: Antileishmanial activity against Leishmania donovani MHOM/IN/80/DD8 amastigote forms harboring luciferase gene infected in mouse J774 cells after 72 hrs by Steady-Glo reagent based luminescence assay; format: functional, cell-based; conditions: MHOM/IN/80/DD8, J774, 72 h
# Mus musculus [9] = assay: Decrease in TGFbeta level in Balb/c mouse splenocytes infected with Leishmania donovani amastigote forms at 25 mg/kg, po administered for 5 consecutive days measured on day 4 post last treatment by sandwich ELISA relative to control; format: functional; conditions: 96 h
# Mus musculus [10] = assay: Decrease in IL-10 level in Balb/c mouse splenocytes infected with Leishmania donovani amastigote forms at 25 mg/kg, po administered for 5 consecutive days measured on day 4 post last treatment by sandwich ELISA relative to control; format: functional; conditions: 96 h
# Mus musculus [11] = assay: Decrease in TGFbeta level in Balb/c mouse splenocytes infected with Leishmania donovani amastigote forms at 25 mg/kg, po administered for 5 consecutive days measured on day 7 post last treatment by sandwich ELISA relative to control; format: functional; conditions: 168 h
# [12] = Cytotoxicity against African green monkey Vero cells assessed as reduction in cell viability after 72 hrs by MTT assay; format: cell-based; conditions: chlorocebus sabaeus
# Procedure, shortened: (§3)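 Vero and J774 cells seeded at 1×10^5 per well for 24 h, then exposed 72 h to seven two-fold dilutions from 500 to 7.81 μM. MTT solution (5 mg/mL stock) added for 2 h at 37 °C, formazan dissolved in DMSO and read at 540 nm. CC50 derived by the Huber and Koella method.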
# [13] = Cytotoxicity against mouse J774 cells assessed as reduction in cell viability after 72 hrs by MTT assay; format: cell-based; procedure, shortened: as §3
# [14] = Selectivity index, ratio of CC50 for mouse J774 cells to IC50 for Leishmania donovani MHOM/IN/80/DD8 amastigote forms infected in mouse J774 cells; format: toxicity, cell-based; conditions: read-out: Ratio CC50/IC50
# Procedure, shortened: (§4)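 CC50: Vero or J774 cells (1×10^5/well) exposed 72 h to seven two-fold dilutions, 500–7.81 μM; MTT 2 h at 37 °C, formazan in DMSO read at 540 nm. IC50: luciferase-expressing Dd8 amastigotes in J774 macrophages (1:8), 72 h, luminescence, four-parameter Hill fit. SI = CC50/IC50, IC50 mean of three experiments.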
# Leishmania donovani [15] = assay: Antileishmanial activity against Leishmania donovani amastigote forms infected in Balb/c mouse assessed as inhibition of parasitic burden in liver at 5 mg/kg, po administered for 5 consecutive days measured on day 7 post last treatment by Giemsa staining based assay relative to control; format: functional; conditions: 168 h
# Mus musculus [16] = assay: Increase in IFNgamma level in Balb/c mouse splenocytes infected with Leishmania donovani amastigote forms at 25 mg/kg, po administered for 5 consecutive days measured on day 7 post last treatment by sandwich ELISA relative to control; format: functional
# Leishmania donovani [17] = assay: Antileishmanial activity against Leishmania donovani MHOM/IN/80/DD8 amastigote forms harboring luciferase gene infected in mouse J774 cells at 50 uM after 72 hrs by Steady-Glo reagent based luminescence assay relative to control; format: functional; conditions: MHOM/IN/80/DD8, J774, 72 h, read-out: GI; procedure, shortened: as §2
# Leishmania donovani [18] = assay: Antileishmanial activity against Leishmania donovani MHOM/IN/80/DD8 promastigote forms harboring luciferase gene at 25 uM after 72 hrs by Steady-Glo reagent based luminescence assay relative to control; format: functional; conditions: MHOM/IN/80/DD8, 72 h, read-out: GI; procedure, shortened: as §1
# [19] = Selectivity index, ratio of CC50 for African green monkey Vero cells to IC50 for Leishmania donovani MHOM/IN/80/DD8 amastigote forms infected in mouse J774 cells; format: toxicity, cell-based; conditions: read-out: Ratio CC50/IC50; procedure, shortened: as §4
# Mus musculus [20] = assay: (§5) Increase in iNOS-mediated NO generation in Balb/c mouse splenocytes infected with Leishmania donovani amastigote forms at 5 mg/kg, po for 5 consecutive days measured on day 4 and 7 post last treatment followed by soluble Leishmania donovani promastigote antigen-stimulation for 72 hrs by Griess assay relative to control; format: functional
# Procedure, shortened: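 Splenocytes from treated infected BALB/c mice (5-day regimen, i.p. test compound, oral miltefosine; n = 5) isolated day 4 and day 7 post-treatment. Cultured in phenol red-free RPMI 1640 with 5 μg/mL SLA for 72 h at 37 °C, 5% CO2. Supernatant nitrite measured by Griess assay at 540 nm against a sodium nitrite standard curve.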
# Mus musculus [21] = assay: as §5, with “at 25” for “at 5”, “4” for “4 and 7”; format: functional
# Mus musculus [22] = assay: Increase in TNFalpha level in Balb/c mouse splenocytes infected with Leishmania donovani amastigote forms at 25 mg/kg, po administered for 5 consecutive days measured on day 4 post last treatment by sandwich ELISA relative to control; format: functional
# Leishmania donovani [23] = assay: Antileishmanial activity against Leishmania donovani amastigote forms infected in Balb/c mouse assessed as inhibition of parasitic burden in spleen at 5 mg/kg, po administered for 5 consecutive days measured on day 7 post last treatment by Giemsa staining based assay relative to control; format: functional; conditions: 168 h
smiles,measurement,setting,value
CCCCCCCCCCCCCCCCOP(=O)([O-])OCC[N+](C)(C)C [MILTEFOSINE],fold change (FC),Mus musculus [1],12.9
same,fold change (FC),Mus musculus [2],9.1
same,fold change (FC),Mus musculus [3],5.3
same,inhibition of growth at 50 µM,Leishmania donovani [4],100%
same,fold change (FC),Mus musculus [5],9.5
same,inhibition in vivo at 25 mg/kg,Mus musculus [6],92.9%
same,inhibition of growth at 25 µM,Leishmania donovani [7],99.8%
same,IC50,Leishmania donovani [8],9.46 µM
same,inhibition in vivo at 25 mg/kg,Mus musculus [9],87.5%
same,inhibition in vivo at 25 mg/kg,Mus musculus [10],88.7%
same,inhibition in vivo at 25 mg/kg,Mus musculus [11],94.6%
same,CC50 at 72 h,[12],50.8 µM
same,CC50 at 72 h,[13],55.7 µM
same,selectivity ratio,[14],5.8
same,inhibition in vivo at 5 mg/kg,Leishmania donovani [15],> 75%
same,fold change (FC),Mus musculus [16],8.1
same,inhibition of growth at 50 µM,Leishmania donovani [17],100%
same,inhibition of growth at 25 µM,Leishmania donovani [18],100%
same,selectivity ratio,[19],5.3
same,fold change (FC),Mus musculus [20],4.3
same,fold change (FC),Mus musculus [21],7.4
same,fold change (FC),Mus musculus [22],6.5
same,inhibition in vivo at 5 mg/kg,Leishmania donovani [23],> 61%
